Reference: ChEMBL document CHEMBL4411315, “Discovery of Novel Dual Histone Deacetylase and Mammalian Target of Rapamycin Target Inhibitors as a Promising Strategy for Cancer Therapy” (J Med Chem, 2019)
The source made the active and inactive calls. No cut-off for these calls is given here.

Columns and labels:
MV4-11 [1] = assay: Induction of apoptosis in human MV4-11 cells assessed as late apoptotic cells at 10 nM after 48 hrs by Annexin V-FITC/propidium iodide staining-based flow cytometric analysis (reference value: 5.03%); assay type: functional
[2] = target: T1, Serine/threonine-protein kinase mTOR (Homo sapiens, UniProt P42345); assay: Inhibition of mTOR in human MV4-11 cells assessed as decrease in ERK phosphorylation after 24 hrs by Western blot analysis; assay type: cell-based
In short: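 Treatment of MV4-11 cells lasted 24 h at 0.01, 0.1, 1 and 10 μM. Lysis in RIPA buffer and BCA quantitation, then 30 μg protein by SDS-PAGE, PVDF transfer, 5% milk block, primary antibody overnight at 4 °C, HRP secondary 1 h and ECL detection. p-p70S6K (T389), p-4EBP1 (S65), p-Akt (S473) and p-ERK were probed.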

MM1.S [3] = assay: Cell cycle arrest in human MM1S cells assessed as accumulation at S phase at 10 nM after 24 hrs by propidium iodide/RNase staining-based FACS analysis (reference value: 24.49%); assay type: functional
MV4-11 [4] = assay: Induction of apoptosis in human MV4-11 cells assessed as necrotic cells at 320 nM after 48 hrs by Annexin V-FITC/propidium iodide staining-based flow cytometric analysis (reference value: 0.17%); assay type: functional
Histone deacetylase 5 = Histone deacetylase 5 (Homo sapiens, UniProt Q9UQL6); assay: Inhibition of recombinant full length N-terminal GST-tagged human HDAC5 expressed in baculovirus expression system using Ac-peptide-AMC as substrate preincubated for 15 mins followed by substrate addition and measured after 1 hr by fluorescence assay
Sequence of Histone deacetylase 5 (Q9UQL6 whole entry): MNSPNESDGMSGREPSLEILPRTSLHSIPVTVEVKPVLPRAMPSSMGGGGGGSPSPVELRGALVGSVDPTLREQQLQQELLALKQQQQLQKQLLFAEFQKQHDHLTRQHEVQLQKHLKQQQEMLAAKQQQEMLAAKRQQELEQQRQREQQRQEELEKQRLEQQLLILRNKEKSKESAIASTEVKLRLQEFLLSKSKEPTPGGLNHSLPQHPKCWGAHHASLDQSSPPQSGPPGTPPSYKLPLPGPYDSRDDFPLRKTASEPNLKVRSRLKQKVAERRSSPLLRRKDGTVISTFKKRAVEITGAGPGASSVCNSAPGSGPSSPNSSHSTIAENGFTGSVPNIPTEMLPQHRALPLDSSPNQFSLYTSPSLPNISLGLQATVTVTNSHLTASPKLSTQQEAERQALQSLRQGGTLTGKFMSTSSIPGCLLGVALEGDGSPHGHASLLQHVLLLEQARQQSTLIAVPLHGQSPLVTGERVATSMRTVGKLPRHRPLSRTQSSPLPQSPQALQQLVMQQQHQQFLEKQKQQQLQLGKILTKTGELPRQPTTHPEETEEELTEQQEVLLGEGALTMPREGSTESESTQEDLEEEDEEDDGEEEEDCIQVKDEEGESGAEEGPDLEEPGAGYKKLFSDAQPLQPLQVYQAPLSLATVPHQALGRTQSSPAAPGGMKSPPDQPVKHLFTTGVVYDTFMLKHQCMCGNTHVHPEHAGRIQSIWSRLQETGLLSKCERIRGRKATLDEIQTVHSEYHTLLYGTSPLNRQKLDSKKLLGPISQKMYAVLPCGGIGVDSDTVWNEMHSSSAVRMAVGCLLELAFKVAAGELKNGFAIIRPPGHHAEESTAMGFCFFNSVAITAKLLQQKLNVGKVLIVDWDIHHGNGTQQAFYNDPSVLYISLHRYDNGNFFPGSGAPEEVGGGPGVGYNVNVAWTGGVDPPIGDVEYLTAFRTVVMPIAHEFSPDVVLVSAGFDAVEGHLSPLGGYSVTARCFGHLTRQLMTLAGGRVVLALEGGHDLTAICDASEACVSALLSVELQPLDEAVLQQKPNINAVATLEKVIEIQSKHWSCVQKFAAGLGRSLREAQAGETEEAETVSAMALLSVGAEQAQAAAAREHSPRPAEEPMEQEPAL

MV4-11 [5] = assay: Induction of apoptosis in human MV4-11 cells assessed as early apoptotic cells at 320 nM after 48 hrs by Annexin V-FITC/propidium iodide staining-based flow cytometric analysis (reference value: 10.7%); assay type: functional
MM1.S [6] = assay: Cell cycle arrest in human MM1S cells assessed as accumulation at G2/M phase at 1.25 nM after 24 hrs by propidium iodide/RNase staining-based FACS analysis (reference value: 26.29%); assay type: functional
MV4-11 [7] = assay: Induction of apoptosis in human MV4-11 cells assessed as necrotic cells at 160 nM after 48 hrs by Annexin V-FITC/propidium iodide staining-based flow cytometric analysis (reference value: 0.17%); assay type: functional
MM1.S [8] = assay: Induction of apoptosis in human MM1S cells assessed as early apoptotic cells at 160 nM after 48 hrs by Annexin V-FITC/propidium iodide staining-based flow cytometric analysis (reference value: 0.38%); assay type: functional
MM1.S [9] = assay: Induction of apoptosis in human MM1S cells assessed as viable cells at 40 nM after 48 hrs by Annexin V-FITC/propidium iodide staining-based flow cytometric analysis (reference value: 98.9%); assay type: functional; conditions: read-out: Activity
[10] = target: T1, Serine/threonine-protein kinase mTOR; assay: Inhibition of human recombinant mTOR expressed in mammalian expression system assessed as residual activity at 1 uM
In short: (§1)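 Radiometric kinase panel (99 kinases) run at 1 μM inhibitor in duplicate with [γ-33P]ATP, kinase-specific buffer and substrate at room temperature. The reaction was started with Mg/ATP and stopped with 0.5% phosphoric acid, then spotted on P30 filtermat, washed and scintillation counted. Results are expressed as % remaining activity versus DMSO control.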

MM1.S [11] = assay: Cell cycle arrest in human MM1S cells assessed as accumulation at G2/M phase at 2.5 nM after 24 hrs by propidium iodide/RNase staining-based FACS analysis (reference value: 26.29%); assay type: functional
[12] = target: Histone deacetylase 1/2/3 (Homo sapiens) (UniProt Q13547+O15379+Q92769); assay: Inhibition of HDAC1/2/3 in human MV4-11 cells assessed as increase in H3 acetylation after 6 hrs by Western blot analysis; assay type: cell-based
In short: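 MV4-11 cells treated 6 h at 0.01, 0.1 or 1 μM. Whole-cell protein extracted in RIPA buffer and quantified by BCA. 30 μg protein run on SDS-PAGE and transferred to PVDF. Blocked 1 h in 5% milk, primary antibody overnight at 4 °C, HRP secondary 1 h, ECL detection. Acetyl-histone H3 and acetyl-α-tubulin probed, with GAPDH as loading control.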

MV4-11 [13] = assay: Cell cycle arrest in human MV4-11 cells assessed as accumulation at G0/G1 phase at 10 nM after 24 hrs by propidium iodide/RNase staining-based FACS analysis (reference value: 44.79%); assay type: functional
MM1.S [14] = assay: Cell cycle arrest in human MM1S cells assessed as accumulation at G2/M phase at 5 nM after 24 hrs by propidium iodide/RNase staining-based FACS analysis (reference value: 26.29%); assay type: functional
MV4-11 [15] = assay: Induction of apoptosis in human MV4-11 cells assessed as late apoptotic cells at 80 nM after 48 hrs by Annexin V-FITC/propidium iodide staining-based flow cytometric analysis (reference value: 5.03%); assay type: functional
MM1.S [16] = assay: Cell cycle arrest in human MM1S cells assessed as accumulation at S phase at 1.25 nM after 24 hrs by propidium iodide/RNase staining-based FACS analysis (reference value: 24.49%); assay type: functional
MV4-11 [17] = assay: Cell cycle arrest in human MV4-11 cells assessed as accumulation at G0/G1 phase at 1.25 nM after 24 hrs by propidium iodide/RNase staining-based FACS analysis (reference value: 44.79%); assay type: functional
MM1.S [18] = assay: Induction of apoptosis in human MM1S cells assessed as late apoptotic cells at 80 nM after 48 hrs by Annexin V-FITC/propidium iodide staining-based flow cytometric analysis (reference value: 0.42%); assay type: functional
MM1.S [19] = assay: Induction of apoptosis in human MM1S cells assessed as early apoptotic cells at 10 nM after 48 hrs by Annexin V-FITC/propidium iodide staining-based flow cytometric analysis (reference value: 0.38%); assay type: functional
MM1.S [20] = assay: Induction of apoptosis in human MM1S cells assessed as necrotic cells at 320 nM after 48 hrs by Annexin V-FITC/propidium iodide staining-based flow cytometric analysis (reference value: 0.32%); assay type: functional
[21] = target: FKBP12A/mTOR (Homo sapiens) (UniProt P62942+P42345); assay: Inhibition of human recombinant MTOR/FKBP12 expressed in mammalian expression system assessed as residual activity at 1 uM; in short: as §1
Sequence of FKBP12A/mTOR (Homo sapiens) (P62942 2-108 limits assumed, other chains not shown): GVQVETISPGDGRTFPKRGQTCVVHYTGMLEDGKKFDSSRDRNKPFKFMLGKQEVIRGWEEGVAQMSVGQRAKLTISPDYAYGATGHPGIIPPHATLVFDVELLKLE

OCI-AML-3 = assay: Antiproliferative activity against human OCI-AML3 cells after 72 hrs by MTT assay; assay type: functional, cell-based; conditions: OCI-AML-3, 72 h
Histone deacetylase 7 = Histone deacetylase 7 (Homo sapiens, UniProt Q8WUI4); assay: Inhibition of recombinant full length N-terminal GST-tagged human HDAC7 expressed in baculovirus expression system using Ac-peptide-AMC as substrate preincubated for 15 mins followed by substrate addition and measured after 1 hr by fluorescence assay
Sequence of Histone deacetylase 7 (Q8WUI4 whole entry): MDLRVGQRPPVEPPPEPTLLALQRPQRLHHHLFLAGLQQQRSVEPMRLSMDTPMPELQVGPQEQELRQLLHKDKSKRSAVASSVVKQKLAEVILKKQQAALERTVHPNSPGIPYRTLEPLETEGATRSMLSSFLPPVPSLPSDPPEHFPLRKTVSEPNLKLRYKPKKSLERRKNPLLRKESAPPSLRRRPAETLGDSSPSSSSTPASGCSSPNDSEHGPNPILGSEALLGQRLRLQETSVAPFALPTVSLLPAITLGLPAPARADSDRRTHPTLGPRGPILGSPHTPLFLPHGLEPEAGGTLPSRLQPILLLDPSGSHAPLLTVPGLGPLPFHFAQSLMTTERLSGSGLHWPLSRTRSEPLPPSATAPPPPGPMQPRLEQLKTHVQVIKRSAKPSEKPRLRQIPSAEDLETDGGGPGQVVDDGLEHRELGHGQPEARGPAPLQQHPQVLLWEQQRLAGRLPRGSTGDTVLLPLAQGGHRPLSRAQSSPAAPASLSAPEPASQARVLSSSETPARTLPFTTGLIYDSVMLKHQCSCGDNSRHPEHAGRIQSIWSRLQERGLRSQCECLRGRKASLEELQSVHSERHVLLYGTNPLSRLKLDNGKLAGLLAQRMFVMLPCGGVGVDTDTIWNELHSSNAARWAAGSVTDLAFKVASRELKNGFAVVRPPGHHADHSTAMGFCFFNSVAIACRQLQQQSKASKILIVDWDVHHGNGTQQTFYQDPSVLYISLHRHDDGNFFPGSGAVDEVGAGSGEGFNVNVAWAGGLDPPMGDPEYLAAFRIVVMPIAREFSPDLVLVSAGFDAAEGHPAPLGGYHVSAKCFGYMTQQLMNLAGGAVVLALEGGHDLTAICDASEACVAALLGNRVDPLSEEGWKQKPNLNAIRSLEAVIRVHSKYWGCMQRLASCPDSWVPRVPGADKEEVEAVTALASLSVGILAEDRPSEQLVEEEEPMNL

MM1.S [22] = assay: Cell cycle arrest in human MM1S cells assessed as accumulation at G0/G1 phase at 5 nM after 24 hrs by propidium iodide/RNase staining-based FACS analysis (reference value: 49.22%); assay type: functional
MM1.S [23] = assay: Induction of apoptosis in human MM1S cells assessed as late apoptotic cells at 320 nM after 48 hrs by Annexin V-FITC/propidium iodide staining-based flow cytometric analysis (reference value: 0.42%); assay type: functional
MM1.S [24] = assay: Induction of apoptosis in human MM1S cells assessed as necrotic cells at 20 nM after 48 hrs by Annexin V-FITC/propidium iodide staining-based flow cytometric analysis (reference value: 0.32%); assay type: functional

C[C@@H]1CN(C(=O)Nc2ccc(-c3nc(N4CCOCC4)c4cnn(CCCCCCC(=O)NO)c4n3)cc2)CCO1
Activity (MV4-11 [1]): 9.91% | inhibition [2]: Dose-dependent effect | Activity (MM1.S [3]): 12.6% | Activity (MV4-11 [4]): 1.62% | IC50 (Histone deacetylase 5): > 1000 nM | Activity (MV4-11 [5]): 27.5% | Activity (MM1.S [6]): 24.1% | Activity (MV4-11 [7]): 1.13% | Activity (MM1.S [8]): 19.6% | viability at 0.04 µM (MM1.S [9]): 70.1% | inhibition [10]: Active | Activity (MM1.S [11]): 25.8% | inhibition [12]: Dose-dependent effect | Activity (MV4-11 [13]): 65.4% | Activity (MM1.S [14]): 24.4% | Activity (MV4-11 [15]): 56.5% | Activity (MM1.S [16]): 22.05% | Activity (MV4-11 [17]): 46.85% | Activity (MM1.S [18]): 40.5% | Activity (MM1.S [19]): 3.09% | Activity (MM1.S [20]): 2.2% | inhibition [21]: Active | IC50 (OCI-AML-3): 9.98 nM | IC50 (Histone deacetylase 7): > 1000 nM | Activity (MM1.S [22]): 57.95% | Activity (MM1.S [23]): 62% | Activity (MM1.S [24]): 1.05%
